Where a name gives a salt, the structure may show the parent alone.
Columns and labels:
Aurora kinase B = Aurora kinase B (Homo sapiens, UniProt Q96GD4); test: Inhibition of recombinant Aurora B using tetra(LRRWSLG) as substrate assessed as inhibition of [33P]Phosphate incorporation into substrate after 80 mins by scintillation counting
SW-620 = test: Antiproliferative activity against human SW620 cells after 48 hrs by SRB assay; format: functional; conditions: SW-620, 48 h
In short: (§1)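 Run in the NCI screen of about 60 human tumour cell lines. Cells were exposed to compound for 48 h at five concentrations from 10^-8 to 10^-4 M, then fixed and stained for protein with sulforhodamine B. Absorbance was read at 515 nm. Percent growth was calculated from time-zero, untreated-control and treated readings, and replicate experiments were averaged.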

MDA-MB-435 = test: Antiproliferative activity against human MDA-MB-435 cells after 48 hrs by SRB assay; format: functional; conditions: MDA-MB-435, 48 h; in short: as §1
[1] = molecular target: Serine/threonine-protein kinase PLK1 (Homo sapiens, UniProt P53350); test: Inhibition of recombinant PLK1 using RBERCHKtide as substrate assessed as inhibition of [33P]Phosphate incorporation into substrate after 80 mins by scintillation counting
In short: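 PLK1 (recombinant) was phosphorylating RBER-CHKtide at 2000 ng/50 µL with [33P]-ATP (about 5×10^5 cpm/well). Buffer was 60 mM HEPES-NaOH pH 7.5 with 3 mM MgCl2 and 3 mM MnCl2. After 80 min at 30 °C, 2% phosphoric acid stopped the reaction and wells were washed with saline. Incorporated 33P was counted, with residual activity relative to enzyme-free and inhibitor-free controls.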

CAKI-1 = test: Antiproliferative activity against human CAKI-1 cells after 48 hrs by SRB assay; format: functional; conditions: CAKI-1, 48 h; in short: as §1
HT-29 = test: Antiproliferative activity against human HT-29 cells after 48 hrs by SRB assay; format: functional; conditions: HT-29, 48 h; in short: as §1
MCF7 = test: Antiproliferative activity against human MCF7 cells after 48 hrs by SRB assay; format: functional; conditions: MCF7, 48 h; in short: as §1
TK-10 = test: Antiproliferative activity against human TK10 cells after 48 hrs by SRB assay; format: functional; conditions: TK-10, 48 h; in short: as §1
UACC-257 = test: Antiproliferative activity against human UACC257 cells after 48 hrs by SRB assay; format: functional; conditions: UACC-257, 48 h; in short: as §1
EKVX = test: Antiproliferative activity against human EKVX cells after 48 hrs by SRB assay; format: functional; in short: as §1
SNB-19 = test: Antiproliferative activity against human SNB19 cells after 48 hrs by SRB assay; format: functional; conditions: SNB-19, 48 h; in short: as §1
OVCAR-3 = test: Antiproliferative activity against human OVCAR3 cells after 48 hrs by SRB assay; format: functional; conditions: OVCAR-3, 48 h; in short: as §1
[2] = molecular target: RAC-alpha serine/threonine-protein kinase (Homo sapiens, UniProt P31749); test: Inhibition of recombinant AKT1 using GSK3 as substrate assessed as inhibition of [33P]Phosphate incorporation into substrate after 80 mins by scintillation counting
In short: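 Recombinant AKT1 was assayed radiometrically with [33P]-ATP (about 5×10^5 cpm/well) and GSK3(14-27) substrate at 2000 ng/50 µL. Buffer was 60 mM HEPES-NaOH pH 7.5 with 3 mM MgCl2 and 3 mM MnCl2, and compound was added in 10% DMSO. After 80 min at 30 °C the reaction was stopped with 2% phosphoric acid, washed with 0.9% NaCl and 33P incorporation counted by scintillation.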

Focal adhesion kinase 1 = Focal adhesion kinase 1 (Homo sapiens, UniProt Q05397); test: Inhibition of recombinant FAK using poly(Glu,Tyr)4 as substrate assessed as inhibition of [33P]Phosphate incorporation into substrate after 80 mins by scintillation counting
Focal adhesion kinase 1, sequence (Q05397 whole entry): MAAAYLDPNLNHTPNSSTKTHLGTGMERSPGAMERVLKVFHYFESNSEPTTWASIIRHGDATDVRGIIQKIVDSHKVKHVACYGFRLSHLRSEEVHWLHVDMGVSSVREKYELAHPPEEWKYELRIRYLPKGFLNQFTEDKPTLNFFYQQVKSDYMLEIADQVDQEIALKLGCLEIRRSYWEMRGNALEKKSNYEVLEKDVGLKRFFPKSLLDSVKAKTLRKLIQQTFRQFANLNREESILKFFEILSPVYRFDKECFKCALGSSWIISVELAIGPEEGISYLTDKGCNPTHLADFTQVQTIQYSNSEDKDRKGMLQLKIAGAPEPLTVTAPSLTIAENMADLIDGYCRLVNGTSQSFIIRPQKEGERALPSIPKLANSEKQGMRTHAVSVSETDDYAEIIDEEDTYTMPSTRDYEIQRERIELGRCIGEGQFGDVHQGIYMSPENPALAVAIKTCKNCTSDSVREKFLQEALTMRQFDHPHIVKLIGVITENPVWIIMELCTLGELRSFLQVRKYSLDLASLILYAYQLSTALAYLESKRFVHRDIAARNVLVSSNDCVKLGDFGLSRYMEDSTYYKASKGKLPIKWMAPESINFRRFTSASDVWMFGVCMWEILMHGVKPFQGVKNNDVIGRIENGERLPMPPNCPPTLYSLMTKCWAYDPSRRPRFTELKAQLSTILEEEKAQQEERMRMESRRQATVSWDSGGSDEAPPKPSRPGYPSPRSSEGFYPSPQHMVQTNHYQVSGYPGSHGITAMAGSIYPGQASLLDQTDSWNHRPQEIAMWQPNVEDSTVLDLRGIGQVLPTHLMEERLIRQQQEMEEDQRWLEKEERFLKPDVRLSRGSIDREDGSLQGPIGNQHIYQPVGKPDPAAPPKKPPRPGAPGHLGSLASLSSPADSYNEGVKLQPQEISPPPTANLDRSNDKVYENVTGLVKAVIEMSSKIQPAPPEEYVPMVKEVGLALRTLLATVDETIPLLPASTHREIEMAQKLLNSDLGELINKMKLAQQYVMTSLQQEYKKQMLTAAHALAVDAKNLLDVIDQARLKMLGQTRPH

RAC-alpha serine/threonine-protein kinase, sequence (P31749 whole entry): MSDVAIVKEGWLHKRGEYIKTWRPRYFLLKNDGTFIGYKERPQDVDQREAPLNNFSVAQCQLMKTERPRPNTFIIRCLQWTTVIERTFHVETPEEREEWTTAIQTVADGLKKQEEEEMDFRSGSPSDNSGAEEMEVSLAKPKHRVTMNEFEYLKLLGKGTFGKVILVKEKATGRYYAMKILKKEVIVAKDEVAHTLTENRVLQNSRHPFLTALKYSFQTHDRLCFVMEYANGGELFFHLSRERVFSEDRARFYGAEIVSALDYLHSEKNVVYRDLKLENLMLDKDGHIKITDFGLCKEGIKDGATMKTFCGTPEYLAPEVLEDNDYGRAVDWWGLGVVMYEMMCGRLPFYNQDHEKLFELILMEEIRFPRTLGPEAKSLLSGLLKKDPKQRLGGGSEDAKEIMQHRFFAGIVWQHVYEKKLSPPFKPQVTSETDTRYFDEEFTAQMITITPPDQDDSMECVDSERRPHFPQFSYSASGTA
Aurora kinase B, sequence (Q96GD4 whole entry): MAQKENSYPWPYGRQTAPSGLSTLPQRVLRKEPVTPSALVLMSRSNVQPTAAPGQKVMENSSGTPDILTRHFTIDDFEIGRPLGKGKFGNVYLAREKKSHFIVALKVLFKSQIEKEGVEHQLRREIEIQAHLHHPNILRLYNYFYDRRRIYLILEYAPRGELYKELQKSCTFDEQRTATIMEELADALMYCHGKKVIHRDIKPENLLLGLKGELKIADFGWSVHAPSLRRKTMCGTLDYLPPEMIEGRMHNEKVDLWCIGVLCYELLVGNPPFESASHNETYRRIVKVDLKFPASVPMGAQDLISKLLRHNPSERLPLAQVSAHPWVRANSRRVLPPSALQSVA
Serine/threonine-protein kinase PLK1, sequence (P53350 whole entry): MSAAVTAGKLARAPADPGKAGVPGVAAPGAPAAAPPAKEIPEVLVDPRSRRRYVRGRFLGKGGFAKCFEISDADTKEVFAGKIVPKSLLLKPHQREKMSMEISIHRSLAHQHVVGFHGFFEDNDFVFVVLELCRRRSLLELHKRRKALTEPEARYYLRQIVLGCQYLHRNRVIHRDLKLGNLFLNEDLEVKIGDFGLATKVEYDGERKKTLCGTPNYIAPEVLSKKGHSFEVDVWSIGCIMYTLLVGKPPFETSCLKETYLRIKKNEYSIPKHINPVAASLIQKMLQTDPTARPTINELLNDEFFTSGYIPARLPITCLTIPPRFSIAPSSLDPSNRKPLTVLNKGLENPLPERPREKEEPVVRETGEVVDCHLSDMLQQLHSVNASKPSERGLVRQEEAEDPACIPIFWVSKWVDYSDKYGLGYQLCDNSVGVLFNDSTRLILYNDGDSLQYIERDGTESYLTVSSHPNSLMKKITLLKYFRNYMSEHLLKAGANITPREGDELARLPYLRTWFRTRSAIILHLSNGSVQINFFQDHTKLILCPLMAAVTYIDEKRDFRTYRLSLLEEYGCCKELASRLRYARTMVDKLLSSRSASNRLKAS

Structure (SMILES)	IC50 (Aurora kinase B)	GI50 (SW-620)	GI50 (MDA-MB-435)	IC50 [1]	GI50 (CAKI-1)	GI50 (HT-29)	GI50 (MCF7)	GI50 (TK-10)	GI50 (UACC-257)	GI50 (EKVX)	GI50 (SNB-19)	GI50 (OVCAR-3)	IC50 [2]	IC50 (Focal adhesion kinase 1)
COc1ccc(Nc2nccc(-c3nc4ccccc4n3C)n2)cc1O	6 µM	0.62 µM	0.19 µM	1.2 µM	0.86 µM	27 µM	0.47 µM	26 µM	5.5 µM	17 µM	10 µM	0.93 µM	> 100 µM	
COc1ccc(Nc2ncc3c(n2)-c2ccccc2NC(=O)C3)cc1O	3 µM	0.44 µM	0.2 µM		0.15 µM	3.4 µM	0.79 µM	4.1 µM	19 µM	4.1 µM	21 µM	0.55 µM	> 100 µM	0.64 µM
CNC(=O)c1cc(Oc2ccc(NC(=O)Nc3ccc(Cl)c(C(F)(F)F)c3)cc2)ccn1 [SORAFENIB TOSYLATE]		3.2 µM	2 µM		3.2 µM	2.5 µM	2.5 µM	5 µM	2 µM	2.5 µM	3.2 µM	3.2 µM		

From ChEMBL document CHEMBL2034932, “2-Anilino-4-(benzimidazol-2-yl)pyrimidines--a multikinase inhibitor scaffold with antiproliferative activity toward cancer cell lines” (Eur J Med Chem, 2012)
